Assay results published in ChEMBL document CHEMBL1143798, “Pyrimido[4,5-c]quinolin-1(2H)-ones as a novel class of antimitotic agents: Synthesis and in vitro cytotoxic activity” (Eur J Med Chem, 2007).

Experiments:
HT-29 = assay: Cytotoxicity against human HT29 cells by MTT assay; format: functional, cell-based
Procedure, shortened: (§1)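 Cells grown in DMEM with 10% FBS and antibiotics at 37 °C, 5% CO2, seeded ~5000/well; compound in DMSO added after 24 h, 72 h exposure. MTT (1 mg/mL final, serum- and phenol-red-free DMEM) 4 h, formazan dissolved in 2-propanol, OD 550 nm (ref 690 nm). IC50 = concentration halving OD vs untreated; mean of three independent experiments with SD; doxorubicin positive control.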

MDA-MB-231 = assay: Cytotoxicity against human MDA-MB-231 cells by MTT assay; format: functional, cell-based; procedure, shortened: as §1
HT-1080 [1] = assay: Cytotoxicity against human HT1080 cells by MTT assay; format: functional, cell-based; procedure, shortened: as §1
HT-1080 [2] = assay: Induction of apoptosis in human HT1080 cells by flow cytometer; format: functional
Procedure, shortened: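 HT-1080 cells incubated 36 h, ethanol-fixed (50%) and stained with RNase-containing propidium iodide; apoptosis estimated by flow cytometry as sub-diploid peak in DNA-content histogram, expressed as percentage of total events collected.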

HT-1080 [3] = assay: Cell cycle arrest in human HT1080 cells by accumulation at S phase at 5 uM after 36 hrs; format: functional
Procedure, shortened: (§2)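 HT-1080 fibrosarcoma cells exposed 36 h, then trypsinized, PBS-washed, fixed in 50% ethanol and stained with propidium iodide containing RNase; DNA content measured by flow cytometry and cell-cycle phase distribution (G0/G1, S, G2/M) determined from DNA histograms.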

HT-1080 [4] = assay: Inhibition of tubulin polymerization in human HT1080 cells after 36 hrs by Western analysis; format: functional, cell-based
Procedure, shortened: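 Cells lysed in 20 mM Tris-HCl pH 6.8, 1 mM MgCl2, 2 mM EGTA, 0.5% NP-40 with protease/phosphatase inhibitors; spun 13,000 × g 10 min to separate soluble from polymerized tubulin pellet; fractions run on 10% SDS-PAGE, anti-α-tubulin Western blot.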

HT-1080 [5] = assay: Cell cycle arrest in human HT1080 cells by accumulation at G2/M phase at 5 uM after 36 hrs; format: functional; procedure, shortened: as §2
HT-1080 [6] = assay: Cell cycle arrest in human HT1080 cells by accumulation at G0/G1 phase at 5 uM after 36 hrs; format: functional; procedure, shortened: as §2

SMILES	IC50 (HT-29)	IC50 (MDA-MB-231)	IC50 (HT-1080 [1])	Activity (HT-1080 [2])	Activity (HT-1080 [3])	Activity (HT-1080 [4])	Activity (HT-1080 [5])	Activity (HT-1080 [6])
Cc1nc2c(-c3ccc(Cl)cc3)nc3ccccc3c2c(=O)n1N	> 100 µM	> 100 µM	> 100 µM					
Nn1c(-c2ccccc2)nc2c(-c3ccc(Br)cc3)nc3ccccc3c2c1=O	89.9 µM	> 100 µM	47.4 µM					
Nn1c(-c2ccc(Cl)cc2)nc2c(-c3ccc(Cl)cc3)nc3ccc(Cl)cc3c2c1=O	1.97 µM	1.82 µM	1.23 µM	7.62%	11.26%	Dose-dependent effect	31.49%	57.25%
Cc1nc2c(-c3ccc(Cl)cc3)nc3ccc(Cl)cc3c2c(=O)n1N	52 µM	> 100 µM	34.3 µM					
Nn1c(-c2ccccc2)nc2c(-c3ccc(Br)cc3)nc3ccc(Cl)cc3c2c1=O	2.14 µM	13.7 µM	1.48 µM	5.51%	28%		26.22%	45.78%
Nn1c(-c2ccc(Cl)cc2)nc2c(-c3ccc(Cl)cc3)nc3ccccc3c2c1=O	18.1 µM	55.3 µM	6.84 µM					
Nn1c(-c2ccc(Cl)cc2)nc2c(-c3ccc(Br)cc3)nc3ccccc3c2c1=O	23.2 µM	34.2 µM	10.8 µM					
Nn1c(-c2ccccc2)nc2c(-c3ccc(Cl)cc3)nc3ccccc3c2c1=O	> 100 µM	> 100 µM	23 µM					
Nn1c(-c2ccccc2)nc2c(-c3ccc(Cl)cc3)nc3ccc(Cl)cc3c2c1=O	4.68 µM	15.8 µM	2.9 µM	2.21%	26.86%		22.46%	50.68%
COc1cccc2c1C(=O)c1c(O)c3c(c(O)c1C2=O)C[C@@](O)(C(=O)CO)C[C@@H]3O[C@H]1C[C@H](N)[C@H](O)[C@H](C)O1 [DOXORUBICIN]	0.35 µM	0.03 µM	0.022 µM					
Nn1c(-c2ccc(Cl)cc2)nc2c(-c3ccc(Br)cc3)nc3ccc(Cl)cc3c2c1=O	2.82 µM	2.89 µM	1.84 µM	9.14%	22.48%		27.75%	49.76%
Cc1nc2c(-c3ccc(Br)cc3)nc3ccccc3c2c(=O)n1N	77.8 µM	> 100 µM	44.8 µM					
